For one molecule, concentration, Ki and PT extension results are on record in ChEMBL document CHEMBL1131090, “Discovery of N-[2-[5-[Amino(imino)methyl]-2-hydroxyphenoxy]-3, 5-difluoro-6-[3-(4, 5-dihydro-1-methyl-1H-imidazol-2-yl)phenoxy]pyridin-4-yl]-N-methylgl y cine (ZK-807834): a potent, selective, and orally active inhibitor of the blood coagulation enzyme factor Xa” (J Med Chem, 1998).

pKi: −log10 of the molar value.

Series [1] in a line: plasma concentration was measured against the Nonhuman primates (cynomolgus monkey) using HPLC after 4 hr; uM.
Series [2] in a line: Inhibitor plasma concentration was measured in dogs on 10 mg/kg oral dosing after 1 hr administration; uM. Type of series: ADME, organism-based, Canis lupus familiaris. The arrangement: dose 10 mg/kg, route oral. The conditions noted are these: dog. The method in brief: (§1)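 Conscious beagles (10–16 kg) were given 10 mg/kg by oral gavage as homogeneous solutions in aqueous acid (n = 3). Plasma inhibitor concentrations were measured at the stated times by an ex vivo FXa inhibition activity assay. For ester/acid pairs, the value is the total ester plus acid concentration.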

A short description of series [3]: Inhibitor plasma concentration was measured in dogs on 10 mg/kg oral dosing after 2 hr administration; uM. The arrangement: dose 10 mg/kg, route oral. The conditions noted are these: dog. Type of series: ADME, organism-based, Canis lupus familiaris. The method in brief:
as §1

A short description of series [4]: plasma concentration was measured against the Nonhuman primates (cynomolgus monkey) using HPLC after 3 hr; uM.
Another series concerns the target Prothrombin (Homo sapiens, UniProt P00734). Description: Inhibitory potency was measured against human thrombin. The method in brief:
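Purified human thrombin (16 nM final) was assayed chromogenically with S-2302 (300 μM final) in 50 mM Tris-HCl pH 7.5, 150 mM NaCl, 2.5 mM CaCl2, 0.1% PEG 6000 at room temperature. Varying inhibitor concentrations were tested at a substrate level equal to Km, assuming a competitive mechanism, to derive Ki.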

Series [5] can be described thus: plasma concentration was measured against the Nonhuman primates (cynomolgus monkey) using HPLC after 1 hr; uM.
Series [6] is described as follows: plasma concentration was measured against the Nonhuman primates (baboon) using FXa inhibition assay after 2 hr; uM. Type of series: ADME, organism-based, Papio. The essentials: (§2)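 Baboons received a 10 mg/kg oral dose in 1.5% carboxymethylcellulose plus 1% Tween 80 via nasogastric tube (2–4 animals per compound). Plasma inhibitor concentration was determined at the stated times by FXa inhibition assay.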

A short description of series [7]: plasma concentration was measured against the Nonhuman primates (baboon) using FXa inhibition assay after 6 h; uM. Type of series: ADME, organism-based, Papio. The essentials:
as §2

A short description of series [8]: plasma concentration was measured against the Nonhuman primates (baboon) using FXa inhibition assay after 3 hr; uM. Type of series: ADME, organism-based, Papio. The method in brief: as §2
Series [9] can be described thus: Inhibitor plasma concentration was measured in dogs on 10 mg/kg oral dosing after 4 hr administration; uM. Type of series: ADME, organism-based, Canis lupus familiaris. The arrangement: dose 10 mg/kg, route oral. To be noted: dog. The essentials: as §1
The nature of series [10]: Prothrombin time concentration to give a 2-fold extension activity against pooled lyophilized human plasma. Type of series: functional. The method in brief: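 Prothrombin time was measured in pooled lyophilized human plasma with Thromboplastin IS on an automated coagulation analyzer. The value is the inhibitor concentration that doubles PT.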
Series [11] in a line: plasma concentration was measured against the Nonhuman primates (cynomolgus monkey) using HPLC after 2 hr; uM.
Series [12] is described as follows: plasma concentration was measured against the Nonhuman primates (baboon) using FXa inhibition assay after 1 hr; uM. Type of series: ADME, organism-based, Papio. The essentials:
as §2

For another series, the target named is T1, Serine protease 1 (Bos taurus, UniProt P00760).
T1 sequence (P00760 whole entry): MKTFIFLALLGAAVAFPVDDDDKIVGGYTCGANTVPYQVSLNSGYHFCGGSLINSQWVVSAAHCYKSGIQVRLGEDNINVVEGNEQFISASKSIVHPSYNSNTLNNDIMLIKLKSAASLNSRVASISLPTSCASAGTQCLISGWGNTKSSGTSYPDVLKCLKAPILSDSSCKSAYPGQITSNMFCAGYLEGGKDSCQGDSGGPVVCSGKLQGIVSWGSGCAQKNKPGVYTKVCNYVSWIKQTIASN
As to the kind of experiment: Inhibitory potency was measured against bovine trypsin.

The nature of series [13]: plasma concentration was measured against the Nonhuman primates (baboon) using FXa inhibition assay after 4 hr; uM. Type of series: ADME, organism-based, Papio. The essentials:
as §2

Regarding `CN1CCN=C1c1cccc(Oc2nc(Oc3cc(C(=N)N)ccc3O)c(F)c(N(C)CC(=O)O)c2F)c1` [FIDEXABAN], the results for the concentration at 4 h in series [1], in series [9] and in series [13] were 1200 nM, 700 nM and 1100 nM, respectively. Also, the concentration at 1 h came out at 3000 nM in series [2], 200 nM in series [5] and 300 nM in series [12]. Moreover, the results for the concentration at 2 h in [3], in [6] and in [11] were 2100 nM, 600 nM and 500 nM, respectively. The concentration at 3 h in series [4] was 700 nM; in series [8], 900 nM. The values for the pKi at Prothrombin and on Serine protease 1 were 5.70 and 6.55, respectively. Further, in series [7], the concentration at 6 h amounted to 1000 nM. In addition, the PT extension in series [10] is on record as 230 nM.
